Data as given in ChEMBL document CHEMBL3779798, “Novel seleno- and thio-urea derivatives with potent in vitro activities against several cancer cell lines” (Eur J Med Chem, 2016).

Experiments:
Assay type in all cases: functional, cell-based
[1] = Anticancer activity against human BxPC3 cells assessed as inhibition of cell growth after 72 hrs by MTT assay; settings: BXPC-3, 72 h
In short: (§1)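 MTT assay at 3,000 cells/well. Cells treated with DMSO or seven concentrations from 0.5 to 50 µM for 24, 48 or 72 h. MTT added 3 h before the end point; formazan dissolved in DMSO and read at 570 and 630 nm. IC50 is the concentration giving 50% growth inhibition. Media: PANC-1, BxPC3 and 1205Lu in DMEM; DU145 and A549 in RPMI 1640; HT29, HCT116 and RKO in McCoy's 5A, all with 10% FBS and pen/strep, at 37 °C and 5% CO2.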

[2] = Anticancer activity against human PANC1 cells assessed as inhibition of cell growth after 24 hrs by MTT assay; settings: PANC-1, 24 h; in short: as §1
[3] = Anticancer activity against human 1205 Lu cells assessed as inhibition of cell growth after 48 hrs by MTT assay; in short: as §1
[4] = Anticancer activity against human PANC1 cells assessed as inhibition of cell growth after 72 hrs by MTT assay; settings: PANC-1, 72 h; in short: as §1
[5] = Anticancer activity against human DU145 cells assessed as inhibition of cell growth after 72 hrs by MTT assay; settings: DU-145, 72 h; in short: as §1
[6] = Anticancer activity against human BxPC3 cells assessed as inhibition of cell growth after 48 hrs by MTT assay; settings: BXPC-3, 48 h; in short: as §1
A549 [7] = experiment: Anticancer activity against human A549 cells assessed as inhibition of cell growth after 72 hrs by MTT assay; settings: A549, 72 h; in short: as §1
[8] = Anticancer activity against human HCT116 cells assessed as inhibition of cell growth after 48 hrs by MTT assay; settings: HCT-116, 48 h; in short: as §1
[9] = Anticancer activity against human BxPC3 cells assessed as inhibition of cell growth after 24 hrs by MTT assay; settings: BXPC-3, 24 h; in short: as §1
A549 [10] = experiment: Anticancer activity against human A549 cells assessed as inhibition of cell growth after 48 hrs by MTT assay; settings: A549, 48 h; in short: as §1
[11] = Anticancer activity against human DU145 cells assessed as inhibition of cell growth after 24 hrs by MTT assay; settings: DU-145, 24 h; in short: as §1
[12] = Anticancer activity against human 1205 Lu cells assessed as inhibition of cell growth after 72 hrs by MTT assay; in short: as §1
[13] = Anticancer activity against human PANC1 cells assessed as inhibition of cell growth after 48 hrs by MTT assay; settings: PANC-1, 48 h; in short: as §1
[14] = Anticancer activity against human 1205 Lu cells assessed as inhibition of cell growth after 24 hrs by MTT assay; in short: as §1
[15] = Anticancer activity against human HCT116 cells assessed as inhibition of cell growth after 24 hrs by MTT assay; settings: HCT-116, 24 h; in short: as §1
[16] = Anticancer activity against human DU145 cells assessed as inhibition of cell growth after 48 hrs by MTT assay; settings: DU-145, 48 h; in short: as §1
[17] = Anticancer activity against human HCT116 cells assessed as inhibition of cell growth after 72 hrs by MTT assay; settings: HCT-116, 72 h; in short: as §1
A549 [18] = experiment: Anticancer activity against human A549 cells assessed as inhibition of cell growth after 24 hrs by MTT assay; settings: A549, 24 h; in short: as §1

| Structure (SMILES) | IC50 [1] | IC50 [2] | IC50 [3] | IC50 [4] | IC50 [5] | IC50 [6] | IC50 (A549 [7]) | IC50 [8] | IC50 [9] | IC50 (A549 [10]) | IC50 [11] | IC50 [12] | IC50 [13] | IC50 [14] | IC50 [15] | IC50 [16] | IC50 [17] | IC50 (A549 [18]) |
| --- | --- | --- | --- | --- | --- | --- | --- | --- | --- | --- | --- | --- | --- | --- | --- | --- | --- | --- |
| N=C(N)[Se]Cc1ccc2ccccc2n1 | 7.8 µM | 18 µM | 9.9 µM | 9.6 µM | 7.3 µM | 17 µM | 8.1 µM | 19.6 µM | 36.6 µM | 15.1 µM | 19.6 µM | 7.1 µM | 15.9 µM | 14.4 µM | 29.7 µM | 11.6 µM | 10.6 µM | 39.6 µM |
| N=C(N)[Se]CN1C(=O)c2ccccc2C1=O | 18.8 µM | 23.5 µM | 13.2 µM | 12.6 µM | 6.9 µM | 19.1 µM | 5.5 µM | 17.9 µM | 19.8 µM | 7.8 µM | 18.8 µM | 9.3 µM | 15.3 µM | 19 µM | 29.2 µM | 14 µM | 15.6 µM | 11.2 µM |
| Cc1noc(C)c1C[Se]C(=N)N | 2.4 µM | > 50 µM | > 50 µM | 13.6 µM | 7.4 µM | 6.8 µM | 1.2 µM | 45 µM | > 50 µM | 2.8 µM | > 50 µM | 3.4 µM | 37.4 µM | > 50 µM | > 50 µM | 22 µM | 4.6 µM | > 50 µM |
| N=C(N)SCc1c2ccccc2nc2ccccc12 | 46.3 µM | > 50 µM | > 50 µM | > 50 µM | > 50 µM | > 50 µM | > 50 µM | > 50 µM | > 50 µM | > 50 µM | > 50 µM | > 50 µM | > 50 µM | > 50 µM | > 50 µM | > 50 µM | 45.1 µM | > 50 µM |
| N=C(N)[Se]Cc1ccc(-n2cccc2)cc1 | 8.3 µM | > 50 µM | > 50 µM | > 50 µM | > 50 µM | 14.7 µM | 12.8 µM | > 50 µM | > 50 µM | 16.3 µM | > 50 µM | > 50 µM | > 50 µM | > 50 µM | > 50 µM | > 50 µM | > 50 µM | 25.3 µM |
| N=C(N)SCc1ccc2ccccc2n1 | 25.7 µM | > 50 µM | > 50 µM | > 50 µM | 31.6 µM | 37.3 µM | > 50 µM | 28.5 µM | > 50 µM | > 50 µM | > 50 µM | 39.2 µM | > 50 µM | > 50 µM | > 50 µM | > 50 µM | 22.9 µM | > 50 µM |
| N=C(N)[Se]Cc1ccc([N+](=O)[O-])o1 | 15.6 µM | > 50 µM | 15.7 µM | 13.6 µM | 15.6 µM | 39.4 µM | 9 µM | 3.7 µM | 42.9 µM | 10.2 µM | > 50 µM | 13 µM | 15.6 µM | 19.1 µM | 14.6 µM | > 50 µM | 3.8 µM | 22.9 µM |
| N=C(N)SCN1C(=O)c2ccccc2C1=O | > 50 µM | > 50 µM | > 50 µM | > 50 µM | > 50 µM | > 50 µM | > 50 µM | > 50 µM | > 50 µM | > 50 µM | > 50 µM | > 50 µM | > 50 µM | > 50 µM | > 50 µM | > 50 µM | > 50 µM | > 50 µM |
